ChEMBL document CHEMBL1154032, “Substituted pyrimidines as cannabinoid CB1 receptor ligands” (Bioorg Med Chem Lett, 2009)

Tests used:
Cannabinoid receptor 1 = Cannabinoid receptor 1 (Rattus norvegicus, UniProt P20272); test: Displacement of [3H]CP-55940 from cannabinoid CB1 receptor in Sprague-Dawley rat cerebellar membrane by liquid scintillation spectrometry; design: species or system Cerebellum
In short: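 About 10 µg membrane incubated with 3 nM [3H]CP55,940, graded ligand concentrations, TME with 0.5% fatty-acid-free BSA, 1 h at 30 °C. PEI-soaked GF/B filtration, five ice-cold washes. IC50 by nonlinear regression, triplicate.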

Cannabinoid receptor 2 = Cannabinoid receptor 2 (Homo sapiens, UniProt P34972); test: Displacement of [3H]WIN-55212-2 from human recombinant CB2 receptor expressed in CHOK1 cells by liquid scintillation spectrometry; assay type: cell-based, CHO-K1
Chain of Cannabinoid receptor 2 (P34972 whole entry): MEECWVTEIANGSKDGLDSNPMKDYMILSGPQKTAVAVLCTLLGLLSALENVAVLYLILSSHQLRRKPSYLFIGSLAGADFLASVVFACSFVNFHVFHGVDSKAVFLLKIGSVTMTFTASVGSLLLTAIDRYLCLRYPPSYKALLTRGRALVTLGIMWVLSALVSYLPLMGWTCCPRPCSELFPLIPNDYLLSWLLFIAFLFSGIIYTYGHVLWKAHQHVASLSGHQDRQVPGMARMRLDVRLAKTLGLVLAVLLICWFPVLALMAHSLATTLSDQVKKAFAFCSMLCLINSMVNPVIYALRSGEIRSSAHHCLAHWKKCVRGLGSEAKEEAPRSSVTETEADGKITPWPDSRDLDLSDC
In short: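 Membranes from CHO K-1 cells transfected with human CB2, prepared as for brain tissue (TME buffer pH 7.4, 48,000g spin). About 10 µg membrane incubated with 3 nM [3H]WIN55,212-2 and graded ligand concentrations in TME with 0.5% fatty-acid-free BSA, 1 h at 30 °C. Filtered over PEI-soaked GF/B, washed five times ice-cold. IC50 from nonlinear regression, triplicate.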

Chain of Cannabinoid receptor 1 (P20272 whole entry): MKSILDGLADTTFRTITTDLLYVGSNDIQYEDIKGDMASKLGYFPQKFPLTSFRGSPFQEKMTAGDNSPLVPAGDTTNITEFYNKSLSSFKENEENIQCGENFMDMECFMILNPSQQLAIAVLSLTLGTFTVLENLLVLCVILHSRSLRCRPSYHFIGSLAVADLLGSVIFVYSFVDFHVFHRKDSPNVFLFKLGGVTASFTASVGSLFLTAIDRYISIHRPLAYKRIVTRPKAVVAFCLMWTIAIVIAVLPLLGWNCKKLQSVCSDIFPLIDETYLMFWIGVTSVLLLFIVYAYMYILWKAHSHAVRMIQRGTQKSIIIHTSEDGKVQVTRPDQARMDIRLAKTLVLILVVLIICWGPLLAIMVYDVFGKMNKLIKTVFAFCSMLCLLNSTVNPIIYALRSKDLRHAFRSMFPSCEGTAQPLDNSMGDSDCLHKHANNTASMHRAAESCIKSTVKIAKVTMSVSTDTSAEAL

SMILES	IC50 (Cannabinoid receptor 1) [nM]	IC50 (Cannabinoid receptor 2) [nM]
C[C@H](Nc1cc(N2CCCCC2)ncn1)[C@@H](Cc1ccc(Cl)cc1)c1cccc(Br)c1	21	–
C[C@H](Nc1cc(C2CCCCC2)ncn1)[C@@H](Cc1ccc(Cl)cc1)c1cccc(Br)c1	63.1	–
C[C@H](Nc1cc(C2CCCC2)ncn1)[C@@H](Cc1ccc(Cl)cc1)c1cccc(Br)c1	39.8	–
CCCCNc1cc(N[C@@H](C)[C@@H](Cc2ccc(Cl)cc2)c2cccc(Br)c2)nc(C(F)(F)F)n1	43.5	–
C[C@H](Nc1cc(NC2CCCCC2)ncn1)[C@@H](Cc1ccc(Cl)cc1)c1cccc(Br)c1	27.6	–
C[C@H](Nc1cc(NC2CCCCCC2)ncn1)[C@@H](Cc1ccc(Cl)cc1)c1cccc(Br)c1	45.3	–
C[C@H](Nc1cc(NCC2CCCCC2)ncn1)[C@@H](Cc1ccc(Cl)cc1)c1cccc(Br)c1	70.5	–
CCN(C)c1cc(N[C@@H](C)[C@@H](Cc2ccc(Cl)cc2)c2cccc(Br)c2)ncn1	106	–
CCCCNc1cc(N[C@@H](C)[C@@H](Cc2ccc(Cl)cc2)c2cccc(Br)c2)ncn1	16.3	2960
CC[C@H](Nc1cc(NC2CCCC2)ncn1)[C@@H](Cc1ccc(Cl)cc1)c1cccc(Br)c1	63.2	–
CC[C@H](Nc1cc(NC2CCCCC2)ncn1)[C@@H](Cc1ccc(Cl)cc1)c1cccc(Br)c1	569	–
CCCCCNc1cc(N[C@@H](C)[C@@H](Cc2ccc(Cl)cc2)c2cccc(Br)c2)nc(C(F)(F)F)n1	59.3	–
C[C@H](Nc1cc(NC2CCCCC2)nc(C(F)(F)F)n1)[C@@H](Cc1ccc(Cl)cc1)c1cccc(Br)c1	22.4	–
CCCCNc1cc(N[C@@H](C)[C@@H](Cc2ccc(Cl)cc2)c2cccc(Br)c2)nc(C)n1	82	–
C[C@H](Nc1cc(NCc2ccccn2)ncn1)[C@@H](Cc1ccc(Cl)cc1)c1cccc(Br)c1	264	–
Cc1nc(N[C@@H](C)[C@@H](Cc2ccc(Cl)cc2)c2cccc(Br)c2)cc(N2CCCCC2)n1	28.9	–

SMILES	IC50 (Cannabinoid receptor 1) [nM]	IC50 (Cannabinoid receptor 2) [nM]
C[C@H](Nc1cc(NCc2ccccc2)ncn1)[C@@H](Cc1ccc(Cl)cc1)c1cccc(Br)c1	195	–
C[C@H](Nc1cc(OC2CCCCC2)ncn1)[C@@H](Cc1ccc(Cl)cc1)c1cccc(Br)c1	95.3	–
C[C@H](Nc1cc(N2CCCCCC2)ncn1)[C@@H](Cc1ccc(Cl)cc1)c1cccc(Br)c1	94.4	–
C[C@H](Nc1cc(N2CCC(C(F)(F)F)CC2)ncn1)[C@@H](Cc1ccc(Cl)cc1)c1cccc(Br)c1	75	–
CSc1nc(N[C@@H](C)[C@@H](Cc2ccc(Cl)cc2)c2cccc(Br)c2)cc(N2CCCCC2)n1	109	–
CCCCCCNc1cc(N[C@@H](C)[C@@H](Cc2ccc(Cl)cc2)c2cccc(Br)c2)ncn1	342	–
Cc1nc(NCc2ccc(C(F)(F)F)cc2)cc(N[C@@H](C)[C@@H](Cc2ccc(Cl)cc2)c2cccc(Br)c2)n1	160	–
CSc1nc(NC2CCCCCC2)cc(N[C@@H](C)[C@@H](Cc2ccc(Cl)cc2)c2cccc(Br)c2)n1	33	–
CCC(CC)Nc1cc(N[C@@H](C)[C@@H](Cc2ccc(Cl)cc2)c2cccc(Br)c2)ncn1	93.6	–
CCCCOc1cc(N[C@@H](C)[C@@H](Cc2ccc(Cl)cc2)c2cccc(Br)c2)ncn1	76.6	–
CC[C@H](Nc1cc(NC2CCCCCC2)ncn1)[C@@H](Cc1ccc(Cl)cc1)c1cccc(Br)c1	636	–
C[C@H](Nc1cc(N2CCCC2)ncn1)[C@@H](Cc1ccc(Cl)cc1)c1cccc(Br)c1	116	–
C[C@H](Nc1cc(N2CCOCC2)ncn1)[C@@H](Cc1ccc(Cl)cc1)c1cccc(Br)c1	69.3	–
Clc1ccc(C[C@H](CNc2cc(NC3CCCCCC3)ncn2)c2cccc(Br)c2)cc1	1540	–
CC[C@H](Nc1cc(N2CCCCC2)ncn1)[C@@H](Cc1ccc(Cl)cc1)c1cccc(Br)c1	285	–

Continued by falling IC50 (Cannabinoid receptor 1), values first:

IC50 (Cannabinoid receptor 1) [nM]	IC50 (Cannabinoid receptor 2) [nM]	SMILES
283	–	CC1CC(C)CN(c2cc(N[C@@H](C)[C@@H](Cc3ccc(Cl)cc3)c3cccc(Br)c3)ncn2)C1 (some centres not stated)
203	–	CCCCCOc1cc(N[C@@H](C)[C@@H](Cc2ccc(Cl)cc2)c2cccc(Br)c2)ncn1
196	–	C[C@H](Nc1cc(N2CCCCC2)nc(C(F)(F)F)n1)[C@@H](Cc1ccc(Cl)cc1)c1cccc(Br)c1
195	–	CCCCCNc1cc(N[C@@H](C)[C@@H](Cc2ccc(Cl)cc2)c2cccc(Br)c2)ncn1
155	–	CC(C)CNc1cc(N[C@@H](C)[C@@H](Cc2ccc(Cl)cc2)c2cccc(Br)c2)ncn1
136	–	COc1cc(N[C@@H](C)[C@@H](Cc2ccc(Cl)cc2)c2cccc(Br)c2)ncn1
136	–	C[C@H](Nc1cc(OCC2CCCCC2)ncn1)[C@@H](Cc1ccc(Cl)cc1)c1cccc(Br)c1
135	–	CCCCCCOc1cc(N[C@@H](C)[C@@H](Cc2ccc(Cl)cc2)c2cccc(Br)c2)ncn1
130	–	Cc1nc(N[C@@H](C)[C@@H](Cc2ccc(Cl)cc2)c2cccc(Br)c2)cc(N(C)C)n1
115	–	C[C@H](Nc1cc(NCC2CCCO2)ncn1)[C@@H](Cc1ccc(Cl)cc1)c1cccc(Br)c1 (some centres not stated)
113	–	CC(C)CCNc1cc(N[C@@H](C)[C@@H](Cc2ccc(Cl)cc2)c2cccc(Br)c2)ncn1
103	–	CCCCC(CC)CNc1cc(N[C@@H](C)[C@@H](Cc2ccc(Cl)cc2)c2cccc(Br)c2)ncn1 (some centres not stated)
98.6	–	Cc1nc(NC2CCCC2)cc(N[C@@H](C)[C@@H](Cc2ccc(Cl)cc2)c2cccc(Br)c2)n1
97.8	–	C[C@H](Nc1cc(Nc2ccc(F)cc2)ncn1)[C@@H](Cc1ccc(Cl)cc1)c1cccc(Br)c1
76.5	–	CC1CCN(c2cc(N[C@@H](C)[C@@H](Cc3ccc(Cl)cc3)c3cccc(Br)c3)ncn2)CC1
73.8	–	CCCCc1cc(N[C@@H](C)[C@@H](Cc2ccc(Cl)cc2)c2cccc(Br)c2)ncn1
71.1	–	Clc1ccc(C[C@H](CNc2cc(N3CCCCC3)ncn2)c2cccc(Br)c2)cc1
69.6	–	CCCCNc1cc(N[C@@H](C)[C@@H](Cc2ccc(Cl)cc2)c2cccc(Br)c2)nc(SC)n1
67.4	–	C[C@H](Nc1cc(Nc2ccccc2)ncn1)[C@@H](Cc1ccc(Cl)cc1)c1cccc(Br)c1
66.5	–	Cc1nc(NC2CCCCCC2)cc(N[C@@H](C)[C@@H](Cc2ccc(Cl)cc2)c2cccc(Br)c2)n1
57.3	–	CSc1nc(NC2CCCCC2)cc(N[C@@H](C)[C@@H](Cc2ccc(Cl)cc2)c2cccc(Br)c2)n1
48.1	–	CCCNc1cc(N[C@@H](C)[C@@H](Cc2ccc(Cl)cc2)c2cccc(Br)c2)ncn1
38.9	–	C[C@H](Nc1cc(NC2CCCCCC2)nc(C(F)(F)F)n1)[C@@H](Cc1ccc(Cl)cc1)c1cccc(Br)c1
24.7	–	C[C@H](Nc1cc(NC2CCCC2)ncn1)[C@@H](Cc1ccc(Cl)cc1)c1cccc(Br)c1
22.1	–	Cc1nc(NC2CCCCC2)cc(N[C@@H](C)[C@@H](Cc2ccc(Cl)cc2)c2cccc(Br)c2)n1
